Active and inactive are the calls of the source. The calls are words filed in the database; no cut-off is given here.

For the assay, the target named is T1, Peroxisome proliferator-activated receptor gamma (Homo sapiens) (UniProt P37231).
T1 sequence (whole entry): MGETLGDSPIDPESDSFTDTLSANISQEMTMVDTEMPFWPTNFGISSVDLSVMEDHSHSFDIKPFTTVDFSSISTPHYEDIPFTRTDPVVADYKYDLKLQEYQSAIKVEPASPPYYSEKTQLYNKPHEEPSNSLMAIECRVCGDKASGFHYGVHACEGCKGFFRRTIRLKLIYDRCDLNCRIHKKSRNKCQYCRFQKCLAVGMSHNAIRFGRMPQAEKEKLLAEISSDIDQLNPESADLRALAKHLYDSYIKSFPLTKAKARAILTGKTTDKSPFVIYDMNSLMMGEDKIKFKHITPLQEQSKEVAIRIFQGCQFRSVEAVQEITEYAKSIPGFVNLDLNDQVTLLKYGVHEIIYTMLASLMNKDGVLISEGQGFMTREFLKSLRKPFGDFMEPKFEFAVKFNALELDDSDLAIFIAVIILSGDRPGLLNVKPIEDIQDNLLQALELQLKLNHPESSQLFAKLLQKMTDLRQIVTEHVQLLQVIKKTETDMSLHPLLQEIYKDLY
Nature of the assay: Binding affinity to human recombinant […] expressed in african green monkey CV1 cells coexpressing GAL4-luc reporter by microplate scintillation counter. In kind it is cell-based. The following applies: CV-1. In outline: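 GAL4-PPAR-γ chimera reporter assay in CV-1 monkey kidney cells seeded at 6 × 10³ cells/well in DMEM with 10% FBS and ascorbic acid, 37 °C, 5% CO2, 24 h. Cells transfected with pM-hPPAR-γ and p4×UASg-tk-luc, then 24 h later given DMEM with 10% charcoal-treated FBS plus sample (2 or 10 μg/mL; final DMSO 0.1%) for 24 h. Luciferase luminescence expressed relative to DMSO control; n = 4.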

Take `CC1(C)C=Cc2c(ccc(-c3coc4cc(O)ccc4c3=O)c2O)O1`: the outcome was Active.
Turning to `CC1(C)C=Cc2c(ccc3cc(-c4ccc(O)cc4O)c(=O)oc23)O1`, the outcome was Active.
`COc1cc(O)ccc1/C=C/C(=O)c1ccc(O)cc1`: the result was Active.
In the case of `COc1ccc([C@@H]2COc3cc(O)ccc3C2)c(O)c1O` it was “Active”; in that of `CC(C)=CCc1cc([C@@H]2CC(=O)c3ccc(O)c(CC=C(C)C)c3O2)ccc1O`, “Active”; in that of `CC1(C)C=Cc2c(ccc3c2OC[C@@H](c2cc(C=O)c(O)cc2O)C3)O1`, “Active”.
`CC1(C)C=Cc2c(ccc3c2OC[C@H]2c4ccc(O)cc4O[C@@H]32)O1`: the outcome was Active.
On to `CC(C)=CCc1cc([C@H]2Oc3cc(O)ccc3C(=O)[C@@H]2O)ccc1O`, for which the outcome was Active.
Regarding `CC(C)=CCc1cc([C@@H]2CC(=O)c3ccc4c(c3O2)C=CC(C)(C)O4)ccc1O`, the outcome was Active.
Consider `CC(C)=CCc1c(O)cc(O)c2c(=O)c(-c3ccc(O)c(O)c3)coc12`, for which the outcome was Active.
With `CC(C)=CCc1c(O)ccc([C@@H]2COc3c(ccc(O)c3CC=C(C)C)C2)c1O`, the result was Active.
`CC(C)=CCc1cc2c(=O)cc(-c3ccc(O)cc3)oc2cc1O`: the result was Active.

(Values after ChEMBL document CHEMBL1158505, “Phenolics from Glycyrrhiza glabra roots and their PPAR-gamma ligand-binding activity” (Bioorg Med Chem, 2010).)
